Source: ChEMBL document CHEMBL1157834, “Structure-activity relationships of carbocyclic 6-benzylthioinosine analogues as subversive substrates of Toxoplasma gondii adenosine kinase” (Bioorg Med Chem, 2010)

Legend:
[1] = tested on: Toxoplasma gondii (RH strain); test: Activity against Toxoplasma gondii RH in human CRL1634 cells after 18 hrs by [5,6-3H]uracil incorporation assay
Toxoplasma gondii [2] = test: Antimicrobial activity against wild-type Toxoplasma gondii RH infected in human CRL1634 cells assessed as intracellular parasite survival at 50 uM after 18 hrs by [5,6-[…]]uracil-based scintillation counting; assay type: functional
Procedure, shortened: (§1)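 Confluent human foreskin fibroblasts (≤20 passages, RPMI-1640) plated ~5×10⁵/well for 24 h at 37 °C, 5% CO₂. Infected with isolated tachyzoites in 3% FBS medium, 1 parasite/cell, for 1 h, then washed with 10% FBS medium. Compounds in 50% ethanol added to 0–50 µM (final ethanol 2.5%). After 18 h, drug-free medium with [5,6-³H]uracil (5 µCi/mL) for 6 h. TCA precipitates collected on glass-fiber filters and counted by scintillation. Growth taken as % uptake of treated vs untreated; ≥2 experiments in triplicate.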

Toxoplasma gondii [3] = test: Antimicrobial activity against wild-type Toxoplasma gondii RH infected in human CRL1634 cells assessed as intracellular parasite survival at 25 uM after 18 hrs by [5,6-[…]]uracil-based scintillation counting; assay type: functional
Procedure, shortened: as §1

Homo sapiens [4] = species on record: Homo sapiens; test: Cytotoxicity against uninfected human CRL1634 cells assessed as cell viability at 5 uM after 48 hrs by MTT assay
Toxoplasma gondii [5] = test: Antimicrobial activity against Toxoplasma gondii infected in human CRL1634 cells assessed as intracellular parasite survival at 25 uM after 18 hrs by [5,6-[…]]uracil-based scintillation counting; assay type: functional
Procedure, shortened: as §1

Toxoplasma gondii [6] = test: Antimicrobial activity against wild-type Toxoplasma gondii RH infected in human CRL1634 cells assessed as intracellular parasite survival at 10 uM after 18 hrs by [5,6-[…]]uracil-based scintillation counting; assay type: functional
Procedure, shortened: as §1

Toxoplasma gondii [7] = test: Antimicrobial activity against wild-type Toxoplasma gondii RH infected in human CRL1634 cells assessed as intracellular parasite survival at 5 uM after 18 hrs by [5,6-[…]]uracil-based scintillation counting; assay type: functional
Procedure, shortened: as §1

Homo sapiens [8] = species on record: Homo sapiens; test: Cytotoxicity against uninfected human CRL1634 cells assessed as cell viability at 10 uM after 48 hrs by MTT assay
Adenosine kinase = molecular target: T1, Adenosine kinase (Toxoplasma gondii, UniProt Q9TVW2); test: Binding affinity to Toxoplasma gondii adenosine kinase after 20 mins by radioactivity method
T1 sequence (Q9TVW2 whole entry): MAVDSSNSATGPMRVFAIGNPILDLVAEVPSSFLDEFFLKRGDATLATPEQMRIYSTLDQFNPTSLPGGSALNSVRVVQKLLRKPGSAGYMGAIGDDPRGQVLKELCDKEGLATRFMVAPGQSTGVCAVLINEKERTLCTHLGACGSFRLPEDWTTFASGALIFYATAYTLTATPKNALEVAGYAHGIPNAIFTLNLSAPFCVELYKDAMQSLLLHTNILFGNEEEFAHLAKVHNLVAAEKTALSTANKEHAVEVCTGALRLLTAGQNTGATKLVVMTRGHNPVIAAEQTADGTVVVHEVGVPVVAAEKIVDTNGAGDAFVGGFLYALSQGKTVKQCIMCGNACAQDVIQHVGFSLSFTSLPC
Procedure, shortened: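 Purified cloned T. gondii adenosine kinase in 50 mM Tris–Cl pH 7.4 with 2.5 mM ATP, 5 mM MgCl₂, 5 mM creatine phosphate, creatine kinase and [8-¹⁴C]adenosine (55 Ci/mol), with or without varied compound, at 37 °C under linear conditions. Stopped by boiling; adenosine and AMP separated by TLC (CHCl₃/MeOH/AcOH 102:12:6) and radioactivity quantified. Apparent Ki taken as apparent Km. ≥2 experiments in triplicate.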

Toxoplasma gondii [9] = test: Antimicrobial activity against adenosine kinase deficient Toxoplasma gondii TgAK-3 infected in human CRL1634 cells assessed as intracellular parasite survival at 10 uM after 18 hrs by [5,6-[…]]uracil-based scintillation counting; assay type: functional
Procedure, shortened: as §1

Toxoplasma gondii [10] = test: Antimicrobial activity against adenosine kinase deficient Toxoplasma gondii TgAK-3 infected in human CRL1634 cells assessed as intracellular parasite survival at 50 uM after 18 hrs by [5,6-[…]]uracil-based scintillation counting; assay type: functional
Procedure, shortened: as §1

Toxoplasma gondii [11] = test: Antimicrobial activity against adenosine kinase deficient Toxoplasma gondii TgAK-3 infected in human CRL1634 cells assessed as intracellular parasite survival at 5 uM after 18 hrs by [5,6-[…]]uracil-based scintillation counting; assay type: functional
Procedure, shortened: as §1

Toxoplasma gondii [12] = test: Antimicrobial activity against adenosine kinase deficient Toxoplasma gondii TgAK-3 infected in human CRL1634 cells assessed as intracellular parasite survival at 25 uM after 18 hrs by [5,6-[…]]uracil-based scintillation counting; assay type: functional
Procedure, shortened: as §1

[13] = molecular target: T2, Adenosine kinase (Toxoplasma gondii) (UniProt Q9TVW2); test: Ratio of Km for carbocyclic 6-benzylthioinosine to Km for drug for binding affinity to Toxoplasma gondii adenosine kinase after 20 mins by radioactivity method
T2 sequence (whole entry): T1 sequence (Q9TVW2 whole entry)

CCc1nc(N)nc(N)c1-c1ccc(Cl)cc1 [PYRIMETHAMINE]
IC50 [1]: 16.1 µM
Activity (Toxoplasma gondii [2]): 23%
Activity (Toxoplasma gondii [3]): 25%
Activity (Homo sapiens [4]): 101%
Activity (Toxoplasma gondii [5]): 108%
Activity (Toxoplasma gondii [6]): 55%
Activity (Toxoplasma gondii [7]): 99%
Activity (Homo sapiens [8]): 100%

OC[C@H]1C[C@@H](n2cnc3c(SCc4ccccc4Cl)ncnc32)[C@H](O)[C@@H]1O
Ki (Adenosine kinase): 24.2 µM

OC[C@H]1C[C@@H](n2cnc3c(SCc4cccc(C(F)(F)F)c4)ncnc32)[C@H](O)[C@@H]1O
Ki (Adenosine kinase): 22.2 µM

Cc1ccccc1CSc1ncnc2c1ncn2[C@@H]1C[C@H](CO)[C@@H](O)[C@H]1O
Ki (Adenosine kinase): 24.9 µM

OC[C@H]1C[C@@H](n2cnc3c(SCc4ccc(Br)cc4)ncnc32)[C@H](O)[C@@H]1O
Ki (Adenosine kinase): 21.1 µM

OC[C@H]1C[C@@H](n2cnc3c(SCc4ccccc4F)ncnc32)[C@H](O)[C@@H]1O
Ki (Adenosine kinase): 54.8 µM

N#Cc1ccc(CSc2ncnc3c2ncn3[C@@H]2C[C@H](CO)[C@@H](O)[C@H]2O)cc1
Ki (Adenosine kinase): 129 µM

OC[C@H]1O[C@@H](n2cnc3c(SCc4ccccc4)ncnc32)[C@H](O)[C@@H]1O [6-BENZYLTHIOINOSINE]
Ki (Adenosine kinase): 14.3 µM

CS(=O)(=O)c1ccc(CSc2ncnc3c2ncn3[C@@H]2C[C@H](CO)[C@@H](O)[C@H]2O)cc1
Ki (Adenosine kinase): 73.7 µM

O=[N+]([O-])c1cccc(CSc2ncnc3c2ncn3[C@@H]2C[C@H](CO)[C@@H](O)[C@H]2O)c1
Ki (Adenosine kinase): 26.6 µM

OC[C@H]1C[C@@H](n2cnc3c(SCc4ccc(OC(F)(F)F)cc4)ncnc32)[C@H](O)[C@@H]1O
Ki (Adenosine kinase): 65.5 µM

OC[C@H]1C[C@@H](n2cnc3c(SCc4ccc(Cl)c(Cl)c4)ncnc32)[C@H](O)[C@@H]1O
Ki (Adenosine kinase): 16.8 µM

Cc1cccc(CSc2ncnc3c2ncn3[C@@H]2C[C@H](CO)[C@@H](O)[C@H]2O)c1
Ki (Adenosine kinase): 26.8 µM

OC[C@H]1C[C@@H](n2cnc3c(SCc4ccccc4)ncnc32)[C@H](O)[C@@H]1O
Ki (Adenosine kinase): 105 µM

Cc1ccc(CSc2ncnc3c2ncn3[C@@H]2C[C@H](CO)[C@@H](O)[C@H]2O)cc1
Ki (Adenosine kinase): 7.5 µM
IC50 [1]: 11.9 µM
Activity (Toxoplasma gondii [9]): 100%
Activity (Toxoplasma gondii [10]): 100%
Activity (Toxoplasma gondii [11]): 99%
Activity (Toxoplasma gondii [2]): 0%
Activity (Toxoplasma gondii [3]): 0%
Activity (Toxoplasma gondii [12]): 100%
Activity (Homo sapiens [4]): 100%
Ratio [13]: 14
Activity (Toxoplasma gondii [5]): 100%
Activity (Toxoplasma gondii [6]): 2.5%
Activity (Toxoplasma gondii [7]): 43%
Activity (Homo sapiens [8]): 100%

OC[C@H]1C[C@@H](n2cnc3c(SCc4c(F)cccc4Cl)ncnc32)[C@H](O)[C@@H]1O
Ki (Adenosine kinase): 31.3 µM

OC[C@H]1C[C@@H](n2cnc3c(SCc4ccc(Cl)cc4Cl)ncnc32)[C@H](O)[C@@H]1O
Ki (Adenosine kinase): 60.7 µM

COC(=O)c1ccc(CSc2ncnc3c2ncn3[C@@H]2C[C@H](CO)[C@@H](O)[C@H]2O)cc1
Ki (Adenosine kinase): 40.9 µM

OC[C@H]1C[C@@H](n2cnc3c(SCc4ccc(Cl)cc4)ncnc32)[C@H](O)[C@@H]1O
Ki (Adenosine kinase): 15.6 µM
IC50 [1]: 14.5 µM
Activity (Toxoplasma gondii [9]): 100%
Activity (Toxoplasma gondii [10]): 100%
Activity (Toxoplasma gondii [11]): 100%
Activity (Toxoplasma gondii [2]): 0%
Activity (Toxoplasma gondii [3]): 0%
Activity (Toxoplasma gondii [12]): 100%
Activity (Homo sapiens [4]): 100%
Activity (Toxoplasma gondii [5]): 100%
Activity (Toxoplasma gondii [6]): 12%
Activity (Toxoplasma gondii [7]): 73%
Activity (Homo sapiens [8]): 100%

COc1ccc(CSc2ncnc3c2ncn3[C@@H]2C[C@H](CO)[C@@H](O)[C@H]2O)cc1
Ki (Adenosine kinase): 62 µM

OC[C@H]1C[C@@H](n2cnc3c(SCc4ccc(F)cc4)ncnc32)[C@H](O)[C@@H]1O
Ki (Adenosine kinase): 31.9 µM

Cc1cc(C)c(CSc2ncnc3c2ncn3[C@@H]2C[C@H](CO)[C@@H](O)[C@H]2O)c(C)c1
Ki (Adenosine kinase): 63.1 µM

Nc1ccc(S(=O)(=O)Nc2ncccn2)cc1 [SULFADIAZINE]
IC50 [1]: 27.3 µM
Activity (Toxoplasma gondii [2]): 46%
Activity (Toxoplasma gondii [3]): 53%
Activity (Homo sapiens [4]): 98%
Activity (Toxoplasma gondii [5]): 100%
Activity (Toxoplasma gondii [6]): 58%
Activity (Toxoplasma gondii [7]): 93%
Activity (Homo sapiens [8]): 100%

O=[N+]([O-])c1ccc(CSc2ncnc3c2ncn3[C@@H]2C[C@H](CO)[C@@H](O)[C@H]2O)cc1
Ki (Adenosine kinase): 94.1 µM
